According to ChEMBL document CHEMBL4229344 (Eur J Med Chem, 2018):

What was measured:
[1] = system: Tyrosine-protein kinase ABL1 (Homo sapiens), P00519 [Q252H]; assay: Binding affinity to human non-phosphorylated ABL1 Q252H mutant (S229 to K512 residues) expressed in mammalian expression system assessed as residual binding level at 1 uM by Kinomescan method relative to control
Summary of the method: (§1)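 Kinome-wide single-concentration binding screen (KINOMEscan) at 1 μM against a panel of 468 purified kinases and mutants. Read-out is relative binding of each kinase compared with control. Selectivity across the panel was summarised as an S(10) score.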

[2] = molecular target: Activin receptor type-2B (Homo sapiens) (UniProt Q13705); assay: Binding affinity to wild-type human ACVR2B (H169 to D504 residues) expressed in bacterial expression system assessed as residual binding level at 1 uM by Kinomescan method relative to control
Summary of the method: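 KINOMEscan competition binding against 468 purified kinases/mutants, test compound at 1 µM; residual binding relative to control.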

[3] = molecular target: Mitogen-activated protein kinase kinase kinase 6 (Homo sapiens) (UniProt O95382); assay: Binding affinity to wild-type human partial length ASK2 (M278 to R972 residues) expressed in mammalian expression system assessed as residual binding level at 1 uM by Kinomescan method relative to control
Summary of the method: (§2)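 Single-concentration KINOMEscan (DiscoverX) binding screen at 1 μM against a panel of 468 purified kinases and mutants. The read-out is binding relative to control.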

[4] = molecular target: Tyrosine-protein kinase receptor UFO (Homo sapiens) (UniProt P30530); assay: Binding affinity to wild-type human partial length AXL (R497 to Y821 residues) expressed in bacterial expression system assessed as residual binding level at 1 uM by Kinomescan method relative to control; summary of the method: as §2
Tyrosine-protein kinase receptor UFO (Homo sapiens), sequence (P30530 whole entry, the tested form may be a part): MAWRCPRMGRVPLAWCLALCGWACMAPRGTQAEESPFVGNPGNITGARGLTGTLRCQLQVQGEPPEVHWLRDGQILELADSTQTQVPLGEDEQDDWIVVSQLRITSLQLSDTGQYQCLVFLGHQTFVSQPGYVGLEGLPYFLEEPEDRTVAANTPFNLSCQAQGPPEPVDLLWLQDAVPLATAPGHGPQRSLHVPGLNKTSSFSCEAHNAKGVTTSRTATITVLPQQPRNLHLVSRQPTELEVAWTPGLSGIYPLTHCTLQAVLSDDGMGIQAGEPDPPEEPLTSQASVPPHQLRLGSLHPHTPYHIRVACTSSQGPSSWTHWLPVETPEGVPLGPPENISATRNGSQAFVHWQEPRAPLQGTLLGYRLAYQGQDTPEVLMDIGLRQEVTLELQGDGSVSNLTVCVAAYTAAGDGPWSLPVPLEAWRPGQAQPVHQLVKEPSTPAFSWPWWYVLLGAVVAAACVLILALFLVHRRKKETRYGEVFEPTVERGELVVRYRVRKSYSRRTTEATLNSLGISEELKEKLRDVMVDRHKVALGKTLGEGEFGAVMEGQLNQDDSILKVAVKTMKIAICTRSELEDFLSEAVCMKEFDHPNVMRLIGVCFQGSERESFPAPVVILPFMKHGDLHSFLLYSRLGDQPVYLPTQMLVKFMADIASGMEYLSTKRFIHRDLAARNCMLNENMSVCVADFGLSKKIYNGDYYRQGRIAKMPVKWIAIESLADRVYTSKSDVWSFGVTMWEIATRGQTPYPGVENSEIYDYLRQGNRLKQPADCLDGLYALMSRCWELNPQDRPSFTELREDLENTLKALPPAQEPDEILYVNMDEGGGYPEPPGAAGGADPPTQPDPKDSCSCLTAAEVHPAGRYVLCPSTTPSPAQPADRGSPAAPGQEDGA

[5] = system: Epidermal growth factor receptor (Homo sapiens), P00533 [L858R,T790M]; assay: Binding affinity to human partial length EGFR L858R/T790M double mutant (R669 to V1011 residues) expressed in mammalian expression system assessed as residual binding level at 1 uM by Kinomescan method relative to control; summary of the method: as §1
[6] = molecular target: Ephrin type-B receptor 4 (Homo sapiens) (UniProt P54760); assay: Binding affinity to wild-type human partial length EPHB4 (H585 to G892 residues) expressed in bacterial expression system assessed as residual binding level at 1 uM by Kinomescan method relative to control
[7] = molecular target: Rhodopsin kinase GRK1 (Homo sapiens) (UniProt Q15835); assay: Binding affinity to wild-type human full length GRK1 (M1 to S563 residues) expressed in mammalian expression system assessed as residual binding level at 1 uM by Kinomescan method relative to control
Rhodopsin kinase GRK1 (Homo sapiens), sequence (Q15835 whole entry, the tested form may be a part): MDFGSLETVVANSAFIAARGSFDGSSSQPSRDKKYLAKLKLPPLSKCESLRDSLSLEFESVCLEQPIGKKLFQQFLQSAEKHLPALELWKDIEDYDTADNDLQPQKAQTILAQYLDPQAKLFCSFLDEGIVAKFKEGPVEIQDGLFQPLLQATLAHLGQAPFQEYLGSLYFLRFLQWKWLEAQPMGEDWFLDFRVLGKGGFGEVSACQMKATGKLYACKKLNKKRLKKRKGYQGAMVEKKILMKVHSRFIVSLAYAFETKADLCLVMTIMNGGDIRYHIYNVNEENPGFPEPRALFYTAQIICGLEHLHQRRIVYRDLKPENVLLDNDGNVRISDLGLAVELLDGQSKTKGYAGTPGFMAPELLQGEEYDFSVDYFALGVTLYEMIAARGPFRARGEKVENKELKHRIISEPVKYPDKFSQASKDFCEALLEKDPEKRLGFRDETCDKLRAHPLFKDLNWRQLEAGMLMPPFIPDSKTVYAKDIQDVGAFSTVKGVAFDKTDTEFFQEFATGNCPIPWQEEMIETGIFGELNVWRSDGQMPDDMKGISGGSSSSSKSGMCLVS
Summary of the method: (§3)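 Single-concentration (1 μM) competition-binding screen run by KINOMEscan against a panel of 468 purified kinases and mutants. The read-out is the relative binding activity of the test compound to each kinase.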

[8] = molecular target: G protein-coupled receptor kinase 3 (Homo sapiens) (UniProt P35626); assay: Binding affinity to wild-type human full length GRK3 (M1 to L688 residues) expressed in mammalian expression system assessed as residual binding level at 1 uM by Kinomescan method relative to control; summary of the method: as §3
[9] = molecular target: Serine/threonine-protein kinase haspin (Homo sapiens) (UniProt Q8TF76); assay: Binding affinity to wild-type human partial length HASPIN (I452 to K798 residues) expressed in mammalian expression system assessed as residual binding level at 1 uM by Kinomescan method relative to control
Summary of the method: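 Kinome-wide competition binding screen against a panel of 468 purified kinases/mutants, with the test compound at a single concentration of 1 μM. Read-out is the relative binding activity of each kinase in the presence of compound.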

[10] = molecular target: LIM domain kinase 2 (Homo sapiens) (UniProt P53671); assay: Binding affinity to wild-type human full length LIMK2 (M1 to P638 residues) expressed in bacterial expression system assessed as residual binding level at 1 uM by Kinomescan method relative to control; summary of the method: as §3
LIM domain kinase 2 (Homo sapiens), sequence (P53671 whole entry, looked up, the tested form may be a part): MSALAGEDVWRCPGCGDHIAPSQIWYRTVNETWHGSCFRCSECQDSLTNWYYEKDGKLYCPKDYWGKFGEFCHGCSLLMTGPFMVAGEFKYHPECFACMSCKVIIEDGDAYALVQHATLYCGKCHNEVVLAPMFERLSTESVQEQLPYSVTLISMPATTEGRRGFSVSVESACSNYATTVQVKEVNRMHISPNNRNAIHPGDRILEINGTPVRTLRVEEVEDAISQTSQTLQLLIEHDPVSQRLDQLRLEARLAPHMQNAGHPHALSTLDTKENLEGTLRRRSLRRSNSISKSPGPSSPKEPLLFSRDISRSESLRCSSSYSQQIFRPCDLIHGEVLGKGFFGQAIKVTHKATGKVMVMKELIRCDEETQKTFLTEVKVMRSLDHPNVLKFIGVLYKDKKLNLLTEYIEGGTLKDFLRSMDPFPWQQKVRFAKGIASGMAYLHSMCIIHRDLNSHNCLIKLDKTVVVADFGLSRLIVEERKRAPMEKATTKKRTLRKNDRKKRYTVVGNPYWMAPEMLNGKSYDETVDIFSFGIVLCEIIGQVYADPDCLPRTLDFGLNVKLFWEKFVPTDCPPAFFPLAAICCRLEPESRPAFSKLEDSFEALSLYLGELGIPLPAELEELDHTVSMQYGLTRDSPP

[11] = molecular target: Tyrosine-protein kinase Mer (Homo sapiens) (UniProt Q12866); assay: Binding affinity to wild-type human partial length MERTK (R557 to L884 residues) expressed in bacterial expression system assessed as residual binding level at 1 uM by Kinomescan method relative to control
[12] = system: Hepatocyte growth factor receptor (Homo sapiens), P08581 [Y1235D]; assay: Binding affinity to human partial length MET Y1235D mutant (D1010 to S1367 residues) expressed in bacterial expression system assessed as residual binding level at 1 uM by Kinomescan method relative to control; summary of the method: as §1
[13] = molecular target: MAP kinase-interacting serine/threonine-protein kinase 2 (Homo sapiens) (UniProt Q9HBH9); assay: Binding affinity to wild-type human partial length MKNK2 (G63 to S388 residues) expressed in mammalian expression system assessed as residual binding level at 1 uM by Kinomescan method relative to control
MAP kinase-interacting serine/threonine-protein kinase 2 (Homo sapiens), sequence (Q9HBH9 whole entry, looked up, the tested form may be a part): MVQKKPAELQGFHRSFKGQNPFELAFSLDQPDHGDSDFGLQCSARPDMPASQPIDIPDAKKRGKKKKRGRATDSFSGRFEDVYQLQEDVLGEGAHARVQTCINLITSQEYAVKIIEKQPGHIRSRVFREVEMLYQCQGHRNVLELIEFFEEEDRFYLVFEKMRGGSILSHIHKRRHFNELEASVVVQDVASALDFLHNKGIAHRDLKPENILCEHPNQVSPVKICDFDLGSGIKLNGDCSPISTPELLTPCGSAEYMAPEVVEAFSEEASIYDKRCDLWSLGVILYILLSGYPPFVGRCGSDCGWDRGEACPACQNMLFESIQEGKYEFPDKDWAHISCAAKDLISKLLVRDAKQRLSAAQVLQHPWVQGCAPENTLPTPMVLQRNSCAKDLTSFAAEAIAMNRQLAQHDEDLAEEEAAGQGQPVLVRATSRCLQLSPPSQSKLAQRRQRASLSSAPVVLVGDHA

[14] = molecular target: Mitogen-activated protein kinase 14 (Homo sapiens) (UniProt Q16539); assay: Binding affinity to wild-type human full length p38-alpha (M1 to S360 residues) expressed in bacterial expression system assessed as residual binding level at 1 uM by Kinomescan method relative to control; summary of the method: as §2
Mitogen-activated protein kinase 14 (Homo sapiens), sequence (Q16539 whole entry, the tested form may be a part): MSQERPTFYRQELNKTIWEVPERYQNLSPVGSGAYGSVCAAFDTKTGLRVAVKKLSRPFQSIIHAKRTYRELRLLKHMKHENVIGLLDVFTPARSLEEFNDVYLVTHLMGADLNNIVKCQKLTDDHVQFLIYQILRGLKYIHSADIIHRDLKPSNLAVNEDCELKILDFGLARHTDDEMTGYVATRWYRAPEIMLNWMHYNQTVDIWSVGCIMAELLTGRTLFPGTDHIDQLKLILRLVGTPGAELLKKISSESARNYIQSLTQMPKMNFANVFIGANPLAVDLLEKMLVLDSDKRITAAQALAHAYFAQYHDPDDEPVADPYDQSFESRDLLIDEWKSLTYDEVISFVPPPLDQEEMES

[15] = molecular target: Serine/threonine-protein kinase PAK 6 (Homo sapiens) (UniProt Q9NQU5); assay: Binding affinity to wild-type human partial length PAK6 (N298 to C681 residues) expressed in bacterial expression system assessed as residual binding level at 1 uM by Kinomescan method relative to control
Serine/threonine-protein kinase PAK 6 (Homo sapiens), sequence (Q9NQU5 whole entry, looked up, the tested form may be a part): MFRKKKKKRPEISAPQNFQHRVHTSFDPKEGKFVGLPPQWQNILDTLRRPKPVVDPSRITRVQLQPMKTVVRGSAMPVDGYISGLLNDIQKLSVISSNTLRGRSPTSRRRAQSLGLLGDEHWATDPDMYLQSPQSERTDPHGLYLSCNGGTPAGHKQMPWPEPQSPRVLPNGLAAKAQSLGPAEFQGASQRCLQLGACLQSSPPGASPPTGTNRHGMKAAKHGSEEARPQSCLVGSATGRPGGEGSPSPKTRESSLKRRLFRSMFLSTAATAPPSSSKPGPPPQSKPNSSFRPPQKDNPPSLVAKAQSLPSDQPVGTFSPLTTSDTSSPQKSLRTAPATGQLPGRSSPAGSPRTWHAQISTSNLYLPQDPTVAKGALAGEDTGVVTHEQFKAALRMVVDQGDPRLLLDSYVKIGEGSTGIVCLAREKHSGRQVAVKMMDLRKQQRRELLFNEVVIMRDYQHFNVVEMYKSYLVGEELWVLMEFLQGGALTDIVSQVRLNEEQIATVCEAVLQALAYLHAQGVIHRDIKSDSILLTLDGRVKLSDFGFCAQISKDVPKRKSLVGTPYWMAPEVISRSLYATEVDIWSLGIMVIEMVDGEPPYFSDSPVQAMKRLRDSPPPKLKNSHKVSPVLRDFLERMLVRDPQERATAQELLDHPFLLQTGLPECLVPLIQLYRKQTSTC

[16] = molecular target: Ribosomal protein S6 kinase alpha-1 (Homo sapiens) (UniProt Q15418); assay: Binding affinity to wild-type human partial length N-terminal RSK1 Kinase domain 1 (M1 to E388 residues) expressed in bacterial expression system assessed as residual binding level at 1 uM by Kinomescan method relative to control
Ribosomal protein S6 kinase alpha-1 (Homo sapiens), sequence (Q15418 whole entry, the tested form may be a part): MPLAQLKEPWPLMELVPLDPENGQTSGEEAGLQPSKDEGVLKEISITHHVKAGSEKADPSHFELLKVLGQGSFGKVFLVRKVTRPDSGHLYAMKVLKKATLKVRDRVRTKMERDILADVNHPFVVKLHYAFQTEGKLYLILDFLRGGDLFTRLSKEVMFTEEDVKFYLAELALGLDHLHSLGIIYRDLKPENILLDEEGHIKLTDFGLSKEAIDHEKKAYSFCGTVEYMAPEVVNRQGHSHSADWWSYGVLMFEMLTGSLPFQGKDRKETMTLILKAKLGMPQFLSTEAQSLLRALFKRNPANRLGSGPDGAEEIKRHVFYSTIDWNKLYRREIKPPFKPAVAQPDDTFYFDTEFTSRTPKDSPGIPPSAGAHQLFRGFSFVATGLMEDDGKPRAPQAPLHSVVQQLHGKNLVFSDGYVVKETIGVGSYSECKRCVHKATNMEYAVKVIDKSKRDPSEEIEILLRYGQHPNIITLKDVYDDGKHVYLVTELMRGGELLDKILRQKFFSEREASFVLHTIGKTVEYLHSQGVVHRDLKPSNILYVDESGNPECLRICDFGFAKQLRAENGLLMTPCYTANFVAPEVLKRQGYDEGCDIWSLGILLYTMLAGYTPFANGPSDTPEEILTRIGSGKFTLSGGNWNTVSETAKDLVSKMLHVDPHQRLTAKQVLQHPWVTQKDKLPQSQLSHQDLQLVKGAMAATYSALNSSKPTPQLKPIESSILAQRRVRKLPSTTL

[17] = molecular target: Ribosomal protein S6 kinase beta-1 (Homo sapiens) (UniProt P23443); assay: Binding affinity to wild-type human partial length S6K1 (M1 to S421 residues) expressed in mammalian expression system assessed as residual binding level at 1 uM by Kinomescan method relative to control
[18] = molecular target: Serine/threonine-protein kinase Sgk2 (Homo sapiens) (UniProt Q9HBY8); assay: Binding affinity to wild-type human partial length SGK2 (L54 to C427 residues) expressed in mammalian expression system assessed as residual binding level at 1 uM by Kinomescan method relative to control
Serine/threonine-protein kinase Sgk2 (Homo sapiens), sequence (Q9HBY8 whole entry, the tested form may be a part): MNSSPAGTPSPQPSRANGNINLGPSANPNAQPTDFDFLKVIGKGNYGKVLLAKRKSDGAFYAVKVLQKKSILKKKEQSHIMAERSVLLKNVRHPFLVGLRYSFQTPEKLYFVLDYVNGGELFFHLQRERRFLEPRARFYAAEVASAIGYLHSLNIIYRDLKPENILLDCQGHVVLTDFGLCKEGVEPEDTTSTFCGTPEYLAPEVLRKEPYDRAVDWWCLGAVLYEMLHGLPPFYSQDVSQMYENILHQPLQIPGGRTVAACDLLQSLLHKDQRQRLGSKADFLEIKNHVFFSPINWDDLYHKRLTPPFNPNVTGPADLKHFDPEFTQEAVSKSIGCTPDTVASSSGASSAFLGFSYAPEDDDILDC

[19] = molecular target: Tyrosine-protein kinase Yes (Homo sapiens) (UniProt P07947); assay: Binding affinity to wild-type human partial length YES (T257 to L543 residues) expressed in bacterial expression system assessed as residual binding level at 1 uM by Kinomescan method relative to control
Homo sapiens = species: Homo sapiens; assay: Selectivity index, ratio of GI50 for TEL-fused PDGFRbeta (unknown origin) expressed in mouse BA/F3 cells to GI50 for TEL-fused PDGFRalpha (unknown origin) expressed in mouse BA/F3 cells; format: cell-based
Summary of the method: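 Parental BaF3 or IL-3-independent TEL-kinase BaF3 lines, made by retroviral infection and puromycin selection, grown in RPMI 1640 with 10% FBS. Cells seeded at 1–3 × 10^4 cells/mL with serial compound concentrations for 72 h. Viability read by CellTiter-Glo luminescence or CCK-8 absorbance at 450/655 nm and normalised to DMSO. GI50 obtained by triplicate testing with linear regression. Selectivity is the ratio of the two GI50 values.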

Work on `Cc1ccc(NC(=O)c2ccc(CN(CCN(C)C)C(=O)c3cccnc3)cc2)cc1Nc1nccc(-c2cccnc2)n1` yielded an Activity [1] of 23%, an Activity [2] of 89% and an Activity [3] of 100%. For the same molecule, the Activity [4] was 95%, the Activity [5] was 94% and the Activity [6] was 90%. For the same molecule, the Activity [7] was 96%, the Activity [8] was 98% and the Activity [9] was 72%. For the same molecule, the Activity [10] was 100%, the Activity [11] was 100% and the Activity [12] was 93%. The Activity [13] was 100%, the Activity [14] was 99% and the Activity [15] was 90%. The Activity [16] was 99%, the Activity [17] was 100% and the Activity [18] was 100%. It also gave an Activity [19] of 100% and a RatioGI50 (Homo sapiens) of 85.
